From ChEMBL document CHEMBL4823291, “Discovery of 5,6,7,8-tetrahydropyrido[3,4-d]pyrimidine derivatives as novel selective Axl inhibitors” (Bioorg Med Chem Lett, 2021)

How the values were obtained:
[1] = target: T1, Tyrosine-protein kinase receptor UFO (Homo sapiens, UniProt P30530); experiment: Inhibition of Axl (unknown origin) by cell free assay
T1 sequence (P30530 whole entry): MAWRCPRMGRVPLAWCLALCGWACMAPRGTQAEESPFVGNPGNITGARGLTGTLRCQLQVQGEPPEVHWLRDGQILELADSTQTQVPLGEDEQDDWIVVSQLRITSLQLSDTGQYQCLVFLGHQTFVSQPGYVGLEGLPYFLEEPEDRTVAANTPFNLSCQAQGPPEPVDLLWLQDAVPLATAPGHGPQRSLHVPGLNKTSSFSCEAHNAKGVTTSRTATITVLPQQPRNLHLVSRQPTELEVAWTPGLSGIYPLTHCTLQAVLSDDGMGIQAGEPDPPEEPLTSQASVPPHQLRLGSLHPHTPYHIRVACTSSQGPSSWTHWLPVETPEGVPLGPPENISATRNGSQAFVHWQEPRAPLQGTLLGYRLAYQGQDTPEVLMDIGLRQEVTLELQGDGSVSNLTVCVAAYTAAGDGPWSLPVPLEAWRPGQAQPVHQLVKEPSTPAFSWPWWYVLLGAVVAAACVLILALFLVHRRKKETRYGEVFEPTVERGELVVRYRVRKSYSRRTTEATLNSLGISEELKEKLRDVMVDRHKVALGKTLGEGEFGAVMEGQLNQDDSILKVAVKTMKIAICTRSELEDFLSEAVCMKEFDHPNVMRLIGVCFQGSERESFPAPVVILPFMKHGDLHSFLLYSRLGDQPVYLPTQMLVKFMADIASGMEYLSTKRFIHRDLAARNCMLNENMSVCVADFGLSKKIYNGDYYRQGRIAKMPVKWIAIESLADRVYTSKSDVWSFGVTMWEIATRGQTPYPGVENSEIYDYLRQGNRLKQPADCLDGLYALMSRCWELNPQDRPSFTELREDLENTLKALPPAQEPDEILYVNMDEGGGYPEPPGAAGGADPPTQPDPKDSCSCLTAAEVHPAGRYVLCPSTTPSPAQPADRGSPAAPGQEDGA

CYP1A2 = target: T2, CYP1A2 (Homo sapiens, UniProt P05177); experiment: Time dependent inhibition of CYP1A2 in human liver microsomes assessed as enzyme remaining activity using cocktail of probe CYP as substrate at 50 uM; type: ADME; settings: probe cocktail of CYP probe substrates, read-out: Activity
T2 sequence (P05177 whole entry): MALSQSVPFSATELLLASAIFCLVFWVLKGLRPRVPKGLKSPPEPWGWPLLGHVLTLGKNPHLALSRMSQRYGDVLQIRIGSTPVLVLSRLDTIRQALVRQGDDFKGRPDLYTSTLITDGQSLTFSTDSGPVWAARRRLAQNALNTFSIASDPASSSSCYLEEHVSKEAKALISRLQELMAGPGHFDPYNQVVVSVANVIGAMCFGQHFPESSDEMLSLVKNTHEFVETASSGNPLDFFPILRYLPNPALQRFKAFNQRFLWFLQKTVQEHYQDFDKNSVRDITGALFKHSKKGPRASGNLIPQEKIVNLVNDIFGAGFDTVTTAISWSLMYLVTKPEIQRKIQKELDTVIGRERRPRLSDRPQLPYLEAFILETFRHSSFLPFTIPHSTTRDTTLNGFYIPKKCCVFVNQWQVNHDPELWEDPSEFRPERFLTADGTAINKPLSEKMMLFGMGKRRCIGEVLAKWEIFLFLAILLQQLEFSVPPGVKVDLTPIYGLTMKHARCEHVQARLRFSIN
Method in brief: (§1)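 Time-dependent CYP inhibition in human liver microsomes, with test compound at 50 µM and a cocktail of probe CYP substrates.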

CYP2D6 = CYP2D6 (Homo sapiens, UniProt P10635); experiment: Time dependent inhibition of CYP2D6 in human liver microsomes assessed as enzyme remaining activity using cocktail of probe CYP as substrate at 50 uM; type: ADME; settings: probe cocktail of CYP probe substrates, read-out: Activity; method in brief: as §1
Chain of CYP2D6 (P10635 whole entry): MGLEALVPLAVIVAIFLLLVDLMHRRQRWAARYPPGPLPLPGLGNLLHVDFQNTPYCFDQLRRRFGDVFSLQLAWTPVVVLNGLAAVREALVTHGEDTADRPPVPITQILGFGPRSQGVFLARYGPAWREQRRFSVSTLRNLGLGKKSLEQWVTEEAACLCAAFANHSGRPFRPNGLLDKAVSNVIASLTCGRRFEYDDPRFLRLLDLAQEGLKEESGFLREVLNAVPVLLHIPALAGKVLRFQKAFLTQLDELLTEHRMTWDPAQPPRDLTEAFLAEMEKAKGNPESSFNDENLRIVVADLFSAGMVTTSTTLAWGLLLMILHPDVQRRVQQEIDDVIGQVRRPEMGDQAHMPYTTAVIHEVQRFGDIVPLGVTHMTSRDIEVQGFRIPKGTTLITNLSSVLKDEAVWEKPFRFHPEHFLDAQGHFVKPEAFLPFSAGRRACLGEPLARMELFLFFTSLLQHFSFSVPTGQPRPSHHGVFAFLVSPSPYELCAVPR

[2] = Cmax in CAnN.Cg-Foxnlnu/CrlCrlj mouse plasma at 50 mg/kg, po single dose measured up to 24 hrs by liquid chromatography tandem mass spectrometry; type: ADME, organism-based; design: route oral, dose 50 mg/kg, time <=24

IC50 [1]: 5.2 nM
activity at 50 µM (CYP1A2): 82%
activity at 50 µM (CYP2D6): 83%
Cmax [2]: 5290 ng/mL
Structure (SMILES): Cc1ccc(-n2c(=O)c(C(=O)Nc3ccc(Oc4ncnc5c4CCN(CC4CCN(C)CC4)C5)c(F)c3)cn(C3CCCC3)c2=O)nc1
